Test results published in ChEMBL document CHEMBL1121830, “Inhibitors of polyamine biosynthesis. 9. Effects of S-adenosyl-L-methionine analogues on mammalian aminopropyltransferases in vitro and polyamine biosynthesis in transformed lymphocytes” (1981).

Assays:
[1] = system: Spermine synthase (Rattus norvegicus); test: Substrate activity for Prostatic spermine synthase product formation in rat
Mus musculus [2] = species on record: Mus musculus; test: Effect on putrescine polyamine accumulation in concanavalin A stimulated lymphocytes at 0.35 mM
Mus musculus [3] = species on record: Mus musculus; test: Effect on spermidine polyamine accumulation in concanavalin A stimulated lymphocytes at 0.10 mM
[4] = system: spermine synthase (Bos taurus); test: Compound was tested for its effect on Bovine brain spermine synthase at 0.1 mM
Mus musculus [5] = species on record: Mus musculus; test: Effect of the addition of stimulated spermine on the intracellular concentration in concanavalin A stimulated lymphocytes in the absence of compound at 24 hours
Mus musculus [6] = species on record: Mus musculus; test: Effect on putrescine polyamine accumulation in concanavalin A stimulated lymphocytes at 0.20 mM
Mus musculus [7] = species on record: Mus musculus; test: Effect of the addition of stimulated putrescine on the intracellular concentration in concanavalin A stimulated lymphocytes in the absence of compound at 48 hours
Mus musculus [8] = species on record: Mus musculus; test: Effect of the addition of stimulated spermine on the intracellular concentration in concanavalin A stimulated lymphocytes in the absence of compound at 48 hours
Mus musculus [9] = species on record: Mus musculus; test: Effect on spermidine polyamine accumulation in concanavalin A stimulated lymphocytes at 0.05 mM
[10] = molecular target: T1, Spermidine synthase (Rattus norvegicus) (UniProt Q99MI5); test: Substrate activity for Prostatic spermidine synthase product formation in rat
T1 sequence (whole entry): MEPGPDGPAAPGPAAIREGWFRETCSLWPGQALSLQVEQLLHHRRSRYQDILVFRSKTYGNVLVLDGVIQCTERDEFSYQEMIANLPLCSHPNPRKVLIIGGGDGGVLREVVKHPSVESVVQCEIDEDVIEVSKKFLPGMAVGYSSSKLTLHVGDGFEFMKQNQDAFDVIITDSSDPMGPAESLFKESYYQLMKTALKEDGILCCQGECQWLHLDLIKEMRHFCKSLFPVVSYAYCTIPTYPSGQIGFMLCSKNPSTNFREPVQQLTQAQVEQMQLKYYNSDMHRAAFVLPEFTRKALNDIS
In short: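 Substrate test: 0.13 mM S-methyladenosylhomocysteamine or analogue with 0.6 mM [14C]putrescine (spermidine synthase) or [14C]spermidine (spermine synthase). Enzyme was 1.57 mg rat ventral prostate soluble supernatant protein or 0.09 mg enzyme purified 30-fold from bovine brain soluble fraction. Incubated 20 min at 37 °C, stopped with perchloric acid, and labelled polyamines measured by paper electrophoresis.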

Mus musculus [11] = species on record: Mus musculus; test: Effect of the addition of stimulated spermidine on the intracellular concentration in concanavalin A stimulated lymphocytes in the presence of compound (0.5 mM) at 48 hours
Mus musculus [12] = species on record: Mus musculus; test: Effect of the addition of stimulated spermidine on the intracellular concentration in concanavalin A stimulated lymphocytes in the presence of compound (0.5 mM) and spermidine (50 uM) at 48 hours
Mus musculus [13] = species on record: Mus musculus; test: Effect of the addition of stimulated spermidine on the intracellular concentration in concanavalin A stimulated lymphocytes in the presence of compound (0.5 mM) and spermine (50 uM) at 48 hours
[14] = system: spermine synthase (Rattus norvegicus); test: Compound was tested for its effect on rat prostatic spermine synthase at 0.1 mM
Mus musculus [15] = species on record: Mus musculus; test: Effect on spermidine polyamine accumulation in concanavalin A stimulated lymphocytes at 0.02 mM
Mus musculus [16] = species on record: Mus musculus; test: Effect on putrescine polyamine accumulation in concanavalin A stimulated lymphocytes at 0.02 mM
[17] = system: spermine synthase (Bos taurus); test: Compound was tested for its effect on Bovine brain spermine synthase at 1.0 mM
Mus musculus [18] = species on record: Mus musculus; test: Effect of the addition of stimulated spermine (50 uM) on the intracellular concentration in concanavalin A stimulated lymphocytes in the absence of compound at 48 hours
[19] = system: spermine synthase (Bos taurus); test: Compound was tested for its effect on Bovine brain spermine synthase at 0.01 mM
[20] = molecular target: T1, Spermidine synthase (Rattus norvegicus); test: Compound was tested for its effect on rat prostatic spermidine synthase at 0.1 mM
In short: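 Rat prostate spermidine synthase preparation with 20 μM 14C-S-methyladenosylhomocysteamine and 1 mM putrescine, inhibitor at 0.1 mM. Incubation at 37 °C for 15 min; radiolabelled spermidine formed was measured.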

Mus musculus [21] = species on record: Mus musculus; test: Effect of the addition of stimulated spermidine on the intracellular concentration in concanavalin A stimulated lymphocytes in the presence of spermine (50 uM) at 48 hours
Mus musculus [22] = species on record: Mus musculus; test: Effect of the addition of stimulated spermidine on the intracellular concentration in concanavalin A stimulated lymphocytes in the absence of compound at 48 hours
Mus musculus [23] = species on record: Mus musculus; test: Effect on putrescine polyamine accumulation in concanavalin A stimulated lymphocytes at 0.05 mM
Mus musculus [24] = species on record: Mus musculus; test: Effect on putrescine polyamine accumulation in concanavalin A stimulated lymphocytes at 0.50 mM
[25] = system: spermine synthase (Bos taurus); test: Compound was tested for its effect on Bovine brain spermine synthase at 0.4 mM
Mus musculus [26] = species on record: Mus musculus; test: Effect of the addition of stimulated spermidine on the intracellular concentration in concanavalin A stimulated lymphocytes in the presence of compound (0.5 mM) at 24 hours
Mus musculus [27] = species on record: Mus musculus; test: Effect of the addition of stimulated spermidine on the intracellular concentration in concanavalin A stimulated lymphocytes in the presence of compound (0.5 mM) and putrescine (50 uM) at 48 hours
Mus musculus [28] = species on record: Mus musculus; test: Effect of the addition of stimulated spermidine on the intracellular concentration in concanavalin A stimulated lymphocytes in the presence of spermidine (50 uM) at 48 hours
[29] = molecular target: T1, Spermidine synthase (Rattus norvegicus); test: Substrate activity for the Bovine brain spermidine synthase product formation; settings: Bos taurus; target entry is the homologue from another species
Mus musculus [30] = species on record: Mus musculus; test: Effect on putrescine polyamine accumulation in concanavalin A stimulated lymphocytes at 0.10 mM

SMILES: CC(N)CC[S+](C)C[C@H]1O[C@@H](n2cnc3c(N)ncnc32)[C@H](O)[C@@H]1O.[I-] (stereo not given in full)
- Activity [1]: 0%
- Level (Mus musculus [2]): 4.2 pmol/g DNA
- Level (Mus musculus [3]): 38.7 pmol/g DNA
- Activity [4]: 88%
- Polyamine (Mus musculus [5]): 38.6 pmol/g
- Level (Mus musculus [6]): 6.8 pmol/g DNA
- Polyamine (Mus musculus [7]): 13.3 pmol/g
- Polyamine (Mus musculus [8]): 59.8 pmol/g
- Level (Mus musculus [9]): 39.8 pmol/g DNA
- Activity [10]: 56 pmol/min
- Polyamine (Mus musculus [11]): 19.3 pmol/g
- Polyamine (Mus musculus [12]): 26.2 pmol/g
- Polyamine (Mus musculus [13]): 20 pM/g
- Activity [14]: 66%
- Level (Mus musculus [15]): 67.3 pmol/g DNA
- Level (Mus musculus [16]): 17.8 pmol/g DNA
- Activity [17]: 23%
- Polyamine (Mus musculus [18]): 98.2 pM/g
- Activity [19]: 102%
- Activity [20]: 76%
- Polyamine (Mus musculus [21]): 38.2 pmol/g
- Polyamine (Mus musculus [22]): 90.5 pmol/g
- Level (Mus musculus [23]): 11 pmol/g DNA
- Level (Mus musculus [24]): 3.5 pmol/g DNA
- Activity [25]: 58%
- Polyamine (Mus musculus [26]): 17.5 pmol/g
- Polyamine (Mus musculus [27]): 21.7 pmol/g
- Polyamine (Mus musculus [28]): 157 pmol/g
- Activity [29]: 25 pmol/min
- Level (Mus musculus [30]): 8.9 pmol/g DNA
